Source: ChEMBL document CHEMBL1131529, “Novel tetranuclear orthometalated complexes of Pd(II) and Pt(II) derived from p-isopropylbenzaldehyde thiosemicarbazone with cytotoxic activity in cis-DDP resistant tumor cell lines. Interaction of these complexes with DNA” (J Med Chem, 1998)
Where “and” joins values, the source holds several entries; their conditions need not be identical. Identical values can stand only once.

Assays:
PAM = experiment: Inhibitory activity against PAM cell line; type: functional, cell-based, Mus musculus
Summary of the method: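 Murine keratinocytes, normal Pam and H-ras-transformed Pam-Ras, were grown in DMEM with 10% FCS and 2 mM glutamine. They were seeded at 10^4 cells/well, preincubated 3–4 h, then given compounds at 0–100 µM final for 24 h. MTT was added to 1 mg/mL for 5 h at 37 °C and absorbance read at 520 nm. IC50 came from % survival vs concentration plots, in quadruplicate.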

PAM-RAS (Mus musculus) = experiment: Inhibitory activity against PAM-RAS cell line
GLIOMA#112 = experiment: Inhibitory activity against GLIOMA#112 cell line; type: functional, cell-based, Homo sapiens
Summary of the method: (§1)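 Cells were seeded at 10^4/well and treated 24 h with compounds at 0–100 µM final (solvent ≤10%). Survival was measured by MTT reduction (1 mg/mL, 5 h) read at 520 nm. IC50 came from survival–concentration curves, in quadruplicate.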

GLIOMA#108 = experiment: Inhibitory activity against GLIOMA#108 cell line; type: functional, cell-based, Homo sapiens; summary of the method: as §1
NIH3T3 = experiment: Inhibitory activity against 3T3 cell line; type: functional, cell-based, Mus musculus
Summary of the method: (§2)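 HeLa cervical carcinoma cells were grown in DMEM with 10% FCS, and NIH 3T3 cells in DMEM with 10% newborn calf serum. Both were seeded at 10^4 cells/well and exposed 24 h to compounds at 0–100 µM final (ethanol or DMSO ≤10%). MTT was added to 1 mg/mL for 5 h at 37 °C and A520 read. IC50 came from survival curves, in quadruplicate.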

Jurkat = experiment: Inhibitory activity against JURKAT cell line; type: functional, cell-based, Homo sapiens
Summary of the method: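 Compounds were added at 0–100 µM final (ethanol or DMSO vehicle, ≤10%) for 24 h. MTT was added to 1 mg/mL for 5 h at 37 °C and absorbance read at 520 nm. IC50 came from % survival vs concentration curves, in quadruplicate.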

HeLa = experiment: Inhibitory activity against HeLa cell line; type: functional, cell-based, Homo sapiens; summary of the method: as §2

Compound | IC50 (PAM; Mus musculus, PAM) | IC50 (PAM-RAS (Mus musculus); Mus musculus, PAM-RAS) | IC50 (GLIOMA#112; Homo sapiens, GLIOMA#112) | IC50 (GLIOMA#108; Homo sapiens, GLIOMA#108) | IC50 (GLIOMA#112; glioma#112) | IC50 (Jurkat) | IC50 (GLIOMA#108; glioma#108) | IC50 (PAM; pam) | IC50 (PAM-RAS (Mus musculus); pam-ras) | IC50 (HeLa) | IC50 (NIH3T3)
COc1cc([C@@H]2c3cc4c(cc3[C@@H](O[C@@H]3O[C@@H]5CO[C@@H](C)O[C@H]5[C@H](O)[C@H]3O)[C@H]3COC(=O)[C@H]23)OCO4)cc(OC)c1O [ETOPOSIDE] | 180 µM | 136 µM | 62 µM | 76 µM |  |  |  |  |  |  | 
CISPLATIN |  |  |  |  | 120 µM | 22 µM | 86 µM | 164 µM | 165 µM | 7 µM | 35 µM

Further lines, with some results ahead:

IC50 (PAM; Mus musculus, PAM) | IC50 (PAM-RAS (Mus musculus); Mus musculus, PAM-RAS) | IC50 (GLIOMA#112; Homo sapiens, GLIOMA#112) | IC50 (GLIOMA#108; Homo sapiens, GLIOMA#108) | IC50 (GLIOMA#112; glioma#112) | IC50 (Jurkat) | IC50 (GLIOMA#108; glioma#108) | IC50 (PAM; pam) | IC50 (PAM-RAS (Mus musculus); pam-ras) | IC50 (HeLa) | Compound | IC50 (NIH3T3)
150 µM | 156 µM |  |  |  |  |  |  |  |  | COc1cccc2c1C(=O)c1c(O)c3c(c(O)c1C2=O)C[C@@](O)(C(=O)CO)C[C@@H]3O[C@H]1C[C@H](N)[C@H](O)[C@H](C)O1 [DOXORUBICIN] | 
 |  |  |  | 50 µM and 35 µM | 6 µM and 7 µM | 40 µM and 62 µM |  | 37 µM and 5 µM |  | Tetrameric orthopalladated p-isopropylbenzaldehyde thiosemicarbazone | 
 |  |  |  | 27 µM | 7 µM | 54 µM | 30 µM | 9 µM | 20 µM | Tetrameric orthoplatinated p-isopropylbenzaldehyde thiosemicarbazone | 21 µM
